Our source for the EC50 and IC50 values is ChEMBL document CHEMBL1149102, “De novo design, synthesis, and pharmacology of alpha-melanocyte stimulating hormone analogues derived from somatostatin by a hybrid approach” (J Med Chem, 2004).

A word on the EC50: it is the midpoint of the concentration-response curve. High values mean a less potent agent, low ones a more potent agent.

Assay [1] deals with T1, Melanocyte-stimulating hormone receptor (Mus musculus, UniProt Q01727). Nature of the assay: Effective concentration for maximum agonist response towards mouse melanocortin 1 receptor (MC1R); No activity up to 10^-5 M. In kind it is functional. An outline of the steps:
(§1)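 Cells stably expressing wild-type mouse (MC3R: rat) melanocortin receptor, transfected with 4 μg CRE/β-galactosidase reporter; 5000–15 000 cells plated, incubated overnight. At 48 h post-transfection, stimulated 6 h in DMEM with 0.1 mg/mL BSA and 0.1 mM IBMX; forskolin 10^-4 M reference.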

For assay [2], the system named is melanocyte-stimulating hormone receptor (Rana pipiens). Briefly: Maximum agonist response for frog skin melanocortin 1 receptor (MC1R); No activity up to 10^-5M.
For assay [3], the target named is T2, Melanocortin receptor 3 (Rattus norvegicus, UniProt P32244). Briefly: Effective concentration for maximum agonist response towards rat melanocortin 3 receptor (MC3R); No activity up to 10e-5 M. In kind it is functional. A digest of the protocol: as §1
T2 sequence (P32244 whole entry): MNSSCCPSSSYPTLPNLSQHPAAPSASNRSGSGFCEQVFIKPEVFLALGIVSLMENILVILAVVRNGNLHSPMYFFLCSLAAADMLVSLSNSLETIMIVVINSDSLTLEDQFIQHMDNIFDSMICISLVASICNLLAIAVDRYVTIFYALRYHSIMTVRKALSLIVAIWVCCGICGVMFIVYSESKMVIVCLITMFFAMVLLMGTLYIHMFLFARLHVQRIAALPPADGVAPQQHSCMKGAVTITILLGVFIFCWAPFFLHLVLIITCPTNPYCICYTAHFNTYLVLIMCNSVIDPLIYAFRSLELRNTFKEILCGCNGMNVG
Assay [4] concerns the target T3, Melanocortin receptor 4 (Mus musculus, UniProt P56450). Nature of the assay: Effective concentration for maximum agonist response towards mouse melanocortin 4 receptor (MC4R); No activity up to 10^-5 M. The format is functional. A digest of the protocol: as §1
The target in assay [5] is T4, Melanocortin receptor 5 (Mus musculus, UniProt P41149). Briefly: Effective concentration for maximum agonist response towards mouse melanocortin 5 receptor (MC5R); No activity up to 10^-5 M. In kind it is functional. A digest of the protocol: as §1
T4 sequence (P41149 whole entry): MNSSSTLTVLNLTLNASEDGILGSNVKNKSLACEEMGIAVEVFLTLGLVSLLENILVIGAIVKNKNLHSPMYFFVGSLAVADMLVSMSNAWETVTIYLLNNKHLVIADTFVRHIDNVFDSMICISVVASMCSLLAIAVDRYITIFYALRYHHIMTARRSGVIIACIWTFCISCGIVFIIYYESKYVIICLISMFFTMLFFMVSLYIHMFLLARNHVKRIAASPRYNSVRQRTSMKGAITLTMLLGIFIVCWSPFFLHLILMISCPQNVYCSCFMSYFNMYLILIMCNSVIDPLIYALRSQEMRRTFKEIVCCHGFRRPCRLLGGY
Assay [6] addresses T2, Melanocortin receptor 3. Nature of the assay: Maximal agonist response at rat melanocortin 3 receptor (MC3R). In kind it is functional. An outline of the steps:
as §1

Assay [7] concerns the target T4, Melanocortin receptor 5. Briefly: Maximum agonist response for mouse melanocortin 5 receptor (MC5R). The format is functional. An outline of the steps: as §1
Assay [8] has as its system Melanocortin receptor 1 (Rana pipiens). Nature of the assay: Inhibition of 1 nM alpha melanocortin stimulating hormone (MSH) from frog skin; antagonist.
For assay [9], the target named is T1, Melanocyte-stimulating hormone receptor. Briefly: Maximal agonist response of mouse melanocortin 1 receptor (MC1R). In kind it is functional. An outline of the steps:
as §1

For assay [10], the system named is melanocyte-stimulating hormone receptor (Rana pipiens). Briefly: Inhibition of 1 nM alpha melanocortin stimulating hormone from frog skin; No activity up to 10^-5 M.
Assay [11] concerns the target T3, Melanocortin receptor 4. Briefly: Effective concentration for maximum agonist response towards mouse melanocortin 4 receptor. The format is functional. An outline of the steps: as §1

T1 sequence (Q01727 whole entry): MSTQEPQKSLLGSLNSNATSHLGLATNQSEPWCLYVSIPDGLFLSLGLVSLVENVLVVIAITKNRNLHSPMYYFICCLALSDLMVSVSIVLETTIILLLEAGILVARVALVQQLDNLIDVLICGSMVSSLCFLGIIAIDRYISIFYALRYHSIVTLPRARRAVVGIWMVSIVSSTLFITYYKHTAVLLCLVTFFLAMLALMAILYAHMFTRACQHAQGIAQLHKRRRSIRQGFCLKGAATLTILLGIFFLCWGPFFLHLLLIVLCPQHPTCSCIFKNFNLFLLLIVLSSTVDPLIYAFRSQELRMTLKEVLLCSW
T3 sequence (P56450 whole entry): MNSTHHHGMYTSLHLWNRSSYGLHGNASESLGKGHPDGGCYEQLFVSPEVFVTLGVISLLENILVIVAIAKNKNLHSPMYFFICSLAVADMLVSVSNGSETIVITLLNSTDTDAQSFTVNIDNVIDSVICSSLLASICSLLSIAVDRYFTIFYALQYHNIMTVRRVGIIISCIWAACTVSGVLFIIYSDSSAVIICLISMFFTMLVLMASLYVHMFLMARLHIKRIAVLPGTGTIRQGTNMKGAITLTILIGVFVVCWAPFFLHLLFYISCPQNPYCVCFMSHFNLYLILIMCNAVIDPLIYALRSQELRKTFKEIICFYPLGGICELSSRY

Regarding `C[C@H](O)[C@@H](NC(=O)[C@H]1CSSC[C@H](NC(=O)[C@@H](N)Cc2ccccc2)C(=O)N[C@@H](Cc2c[nH]cn2)C(=O)N2Cc3ccccc3C[C@H]2C(=O)N[C@@H](CCCN=C(N)N)C(=O)N[C@H](Cc2c[nH]c3ccccc23)C(=O)N1)C(N)=O`, the EC50 entry (in assay [1]; in assay [2]; on Melanocortin receptor 3 [3]; at Melanocortin receptor 4 [4]; on Melanocortin receptor 5 [5]) was “Not Active” throughout.
As to `C[C@@H](O)[C@H](NC(=O)[C@H]1CSSC(C)(C)[C@H](NC(=O)[C@H](N)Cc2ccccc2)C(=O)N[C@@H](Cc2c[nH]cn2)C(=O)N[C@@H](Cc2ccccc2)C(=O)N[C@@H](CCCN)C(=O)N[C@H](Cc2c[nH]c3ccccc23)C(=O)N1)C(N)=O`, the concentration giving a half-maximal response (EC50) is 59 nM at Melanocortin receptor 3 [6]; “Not Active” in assay [2]; 46 nM on Melanocortin receptor 5 [7]; 490 nM in assay [9]; “Not Active” on Melanocortin receptor 4 [4]. Moreover, in assay [8], the IC50 entry was “Antagonist”.
For the compound `C[C@@H](O)[C@H](NC(=O)[C@H]1CSSC[C@H](NC(=O)[C@H](N)Cc2ccccc2)C(=O)N[C@@H](Cc2c[nH]cn2)C(=O)N[C@@H](Cc2ccccc2)C(=O)N[C@@H](CCCN=C(N)N)C(=O)N[C@H](Cc2c[nH]c3ccccc23)C(=O)N1)C(N)=O`, the concentration giving a half-maximal response (EC50) at Melanocortin receptor 3 [6] turned out to be 3 nM; on Melanocortin receptor 5 [7] it was 0.12 nM; in assay [9] it was 1.5 nM; at Melanocortin receptor 4 [11] it was 1.4 nM. In addition, the IC50 entry in assay [10] is reported as “Not Active”.
